Values joined by “and” are separate entries in the source; they are usually repeats but may differ in a detail not shown here. Equal entries are not always repeated. Blank lines part the entries; values can stand above or below the compound they belong to.
What was measured:
[1] = system: SS cells (homozygous sickle red blood cells); assay: Antisickling study; format: cell-based, human; conditions: for inhibition of RBC sickling: hypoxia
Method in brief: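 SS patient blood suspensions (20% hematocrit) were preincubated in air with 0, 1, 2 or 5 mM test compound (final DMSO <2%) at 37 °C for 1 h. They were then held under hypoxia (4% O2/96% N2) at 37 °C for 2 h. Aliquots were fixed in 2% glutaraldehyde without air exposure and scored microscopically for sickled cells. % inhibition was calculated against untreated control. Three biological replicates.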

[2] = cited from earlier work
Hb A = Hb A (Homo sapiens, UniProt P69905); assay: Time-dependent Hb adduct formation in normal whole blood; format: in vitro ADME; conditions: for Hb modification (residual Hb adduct) at 24 h: normal whole blood, 2 mM compound; for remaining activity at 2000 µM: read-out: remaining activity at 24 h
Method in brief: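 Normal donor whole blood (30% hematocrit) was incubated with 2 mM test compound at 37 °C for 24 h with shaking at 140 rpm. Aliquots taken at 0.5, 1, 2, 4, 6, 8 and 24 h were mixed 1:1 with sodium cyanoborohydride/borohydride mix (50 mM stock) to fix adducts. Samples were stored at −80 °C, then analysed by cation-exchange HPLC as %Hb modified versus time. Peak was found by visual inspection and AUC0–24 by linear trapezoidal rule.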

Hb = Hb (Homo sapiens, UniProt P69905); assay: Incubation of VZHE004 with Hb for 3 days, UPLC-MS analysis; format: physicochemical; conditions: incubated with Hb for 3 days
sickle Hb (Hb S) = sickle Hb (Hb S) (Homo sapiens, UniProt P69905); assay: Hb adduct formation study; format: cell-based; conditions: SS cells, 20% hematocrit, 2 mM compound, mean ± SD of three experiments
Method in brief: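 SS cell suspensions (20% hematocrit) were incubated with test compound (final DMSO <2%) in air at 37 °C for 1 h, then under 4% O2/96% N2 at 37 °C for 2 h. Cells were PBS-washed and lysed in hypotonic buffer. Clarified hemolysate was run on weak cation-exchange HPLC, and modified Hb S was taken from elution patterns. Three biological replicates, mean ± SD.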

[3] = at all three concentrations (1, 2 and 5 mM)

SMILES: O=Cc1ccc(COc2ccc(Cl)cc2)o1 [5-CMFC, 5-((4-chlorophenoxy)methyl)-2-furan carbaldehyde]
inhibition of RBC sickling [1, 3]: < 10%

SMILES: O=Cc1ccc(CO)o1 [5-HMF, 5-hydroxymethyl-2-furfural, reference compound]
plasma half-life [2]: ~ 1 h
Hb modification (residual Hb adduct) at 24 h (Hb A): ~ 2% and 1.1%
remaining activity at 2000 µM (Hb A): ~8%

SMILES: CC(C)(C)OC(=O)OCc1ccc(C=O)o1 [VZHE006, tert-Butyl((5-formylfuran-2-yl)methyl) Carbonate]
modified Hb (%) (sickle Hb (Hb S)): 50.0 ± 3.0%
fold antisickling potency over the other three esters and 5-HMF ([1]; 2 mM compound): roughly 3 fold
inhibition of RBC sickling ([1]; 5 mM compound): > 95%

SMILES: CCOCc1ccc(C=O)o1 [VZHE011, 5-(Ethoxymethyl)-2-furan Carboxadehyde]
modified Hb (%) (sickle Hb (Hb S)): 40.4 ± 3.9%

SMILES: COP(=O)(OC)OCc1ccc(C=O)o1 [VZHE014, (5-Formylfuran-2-yl)methyl Dimethyl Phosphate]
modified Hb (%) (sickle Hb (Hb S)): 19.7 ± 6.3%
inhibition of RBC sickling ([1]; 5 mM compound): 43% and ~ 40%

SMILES: CCCOCc1ccc(C=O)o1 [VZHE015, 5-(Propoxymethyl)-2-furan Carboxadehyde]
modified Hb (%) (sickle Hb (Hb S)): 39.7 ± 8.2%

SMILES: CC(C)OCc1ccc(C=O)o1 [VZHE016, 5-(Isopropoxymethyl)-2-furan Carboxadehyde]
modified Hb (%) (sickle Hb (Hb S)): 36.4 ± 9.7%
inhibition of RBC sickling ([1]; 5 mM compound): < 10%

Further lines, with some results ahead:

Hb modification (residual Hb adduct) at 24 h (Hb A): ~ 7%
remaining activity at 2000 µM (Hb A): ~29%
SMILES: O=Cc1ccc(COc2ccccc2[N+](=O)[O-])o1 [5-NMFC, 5-((2-nitrophenoxy)methyl)-2-furan carbaldehyde]
inhibition of RBC sickling [1, 3]: < 10%

Hb modification (residual Hb adduct) at 24 h (Hb A): ~ 7%
remaining activity at 2000 µM (Hb A): ~29%
SMILES: O=Cc1ccc(COc2ccccc2)o1 [5-PMFC, 5-(Phenoxymethyl)-2-furan carbaldehyde]

stability against hydrolytic cleavage of the ester (UPLC–MS) (Hb): intact
SMILES: CC(=O)OCc1ccc(C=O)o1 [VZHE004, (5-Formylfuran-2-yl)methyl Acetate]

modified Hb (%) (sickle Hb (Hb S)): 35.3 ± 11.6%
SMILES: COCc1ccc(C=O)o1 [VZHE005, 5-(Methoxymethyl)-2-furan Carboxadehyde]

Source: publication PMC5871537 (Molecular pharmaceutics, 2017)
